In ChEMBL document CHEMBL5712884, “S-Adenosyl-L-methionine-competitive inhibitors of the histone methyltransferase EZH2 induce autophagy and enhance drug sensitivity in cancer cells” (Anticancer Drugs, 2015):
One block for each compound: values may come before it. The source made the active and inactive calls. The rule behind the calls is not given here.

What was measured:
HepG2 [1] = experiment: Induction of autophagy in human HepG2 cells assessed as accumulation of LC3-II at 10 umol/L measured after 24 hrs by Western blot analysis; type: functional, cell-based; conditions: dose 10.0 µmol/L
How it was run: (§1)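 HepG2 cells given 2.5–10 μmol/l sorafenib for 24 h; whole-cell lysates immunoblotted for EZH2, LC3B and GAPDH, with ECL detection.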

HepG2 [2] = experiment: Anticancer activity in human HepG2 cells assessed as inhibition of EZH2 expression measured after 24 hrs by Western blot analysis; type: functional, cell-based; conditions: dose 2.5-10 µmol/L; how it was run: as §1
MDA-MB-231 [3] = experiment: Induction of autophagy in human MDA-MB-231 cells assessed as induction of LC3-II accumulation at 10 umol/L for 48 hrs by Western blot analysis; conditions: dose 10.0 µmol/L
[4] = biological target: Histone-lysine N-methyltransferase EZH2 (Homo sapiens) (UniProt Q15910); experiment: Inhibition of EZH2 in human HepG2 cells assessed as reduction in H3K27-me3 level at 20 umol/L incubated for 72 hrs by Western blot analysis; type: cell-based; conditions: dose 20.0 µmol/L
Chain of Histone-lysine N-methyltransferase EZH2 (Homo sapiens) (Q15910 whole entry, looked up): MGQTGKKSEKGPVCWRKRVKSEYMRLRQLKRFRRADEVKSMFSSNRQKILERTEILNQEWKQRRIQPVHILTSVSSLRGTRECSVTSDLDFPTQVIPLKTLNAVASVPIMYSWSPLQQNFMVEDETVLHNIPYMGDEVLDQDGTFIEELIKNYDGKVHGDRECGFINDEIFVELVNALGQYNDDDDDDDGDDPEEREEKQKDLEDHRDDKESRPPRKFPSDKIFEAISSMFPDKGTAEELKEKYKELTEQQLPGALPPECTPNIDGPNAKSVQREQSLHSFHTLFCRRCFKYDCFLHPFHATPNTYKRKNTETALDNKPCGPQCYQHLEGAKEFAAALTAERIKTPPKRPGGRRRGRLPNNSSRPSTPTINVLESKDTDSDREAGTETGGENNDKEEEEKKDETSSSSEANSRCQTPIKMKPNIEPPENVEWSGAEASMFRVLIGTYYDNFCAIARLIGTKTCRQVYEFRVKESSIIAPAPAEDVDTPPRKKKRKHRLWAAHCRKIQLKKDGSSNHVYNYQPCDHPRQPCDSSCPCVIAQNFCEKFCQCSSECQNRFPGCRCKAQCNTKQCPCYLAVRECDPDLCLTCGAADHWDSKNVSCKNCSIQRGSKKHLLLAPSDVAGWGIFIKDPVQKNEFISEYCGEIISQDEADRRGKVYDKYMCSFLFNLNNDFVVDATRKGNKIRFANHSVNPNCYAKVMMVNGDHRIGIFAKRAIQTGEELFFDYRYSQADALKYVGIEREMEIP

MDA-MB-231 [5] = experiment: Cytotoxicity against human MDA-MB-231 cells assessed as reduction in cell viability at >5 umol/L after 72 hrs by MTT analysis; type: functional, cell-based; conditions: dose > 5.0 µmol/L
How it was run: (§2)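 Cells in DMEM with 10% FBS at 37°C, 5% CO2, plated in 96-well plates and drug-treated for 72 h. MTT 0.5 mg/ml added for 4 h, formazan dissolved in DMSO, absorbance read at 550 nm. Means and SDs; Student's t-test.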

MDA-MB-231 [6] = experiment: Induction of apoptosis in human MDA-MB-231 cells assessed as induction of cleavage of caspase-3 at 10 to 20 umol/L incubated for 72 hrs by Western blot analysis; type: functional, cell-based; conditions: dose 10-20 µmol/L
HepG2 [7] = experiment: Cytotoxicity against human HepG2 cells assessed as effect on cell viability after 72 hrs by MTT analysis; type: functional, cell-based; how it was run: as §2
MDA-MB-231 [8] = experiment: Induction of apoptosis in human MDA-MB-231 cells assessed as induction of cleavage of PARP at 10 to 20 umol/L incubated for 72 hrs by Western blot analysis; type: functional, cell-based; conditions: dose 10-20 µmol/L
[9] = biological target: Histone-lysine N-methyltransferase EZH2 (Homo sapiens) (UniProt Q15910); experiment: Inhibition of EZH2 in human MDA-MB-231 cells assessed as reduction in H3K27-me3 level at 20 umol/L incubated for 72 hrs by Western blot analysis; type: cell-based; conditions: dose 20.0 µmol/L
A549 [10] = experiment: […] in human A549 cells assessed as induction of LC3-II accumulation at 10 to 20 umol/L measured after 24 hrs in presence of bafilomycin A1 by Western blot analysis; type: functional, cell-based; conditions: dose 10-20 µmol/L
How it was run: (§3)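 A549 and HepG2 cells drug-treated with or without bafilomycin A1. Lysates made in Tris pH 7.5/NP-40 buffer with protease and phosphatase inhibitors, 25–50 μg run on 7–12% SDS-PAGE, probed for LC3B, ECL detection.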

MDA-MB-231 [11] = experiment: Induction of autophagy in human MDA-MB-231 cells assessed as induction of LC3-II accumulation at 10 to 20 umol/L incubated for 24 hrs by Western blot analysis; type: functional, cell-based; conditions: dose 10-20 µmol/L
A549 [12] = experiment: […] in human A549 cells assessed as induction of LC3-II accumulation at 10 to 20 umol/L measured after 24 hrs by Western blot analysis; type: functional, cell-based; conditions: dose 10-20 µmol/L; how it was run: as §3
MDA-MB-231 [13] = experiment: Induction of autophagy in human MDA-MB-231 cells assessed as change in total LAMP2 expression at 20 umol/L measured after 24 hrs in presence of bafilomycin A1 by Western blot analysis; type: toxicity, cell-based; conditions: mda-mb-231, 24 h, 20 µM, dose 20 µmol/L
HepG2 [14] = experiment: Potentiation of sorafenib-induced anticancer activity in human HepG2 cells assessed as increase in cleaved PARP expression at 10 umol/L measured after 72 hrs by Western blot analysis; type: functional, cell-based; conditions: dose 10.0 µmol/L
How it was run: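 HepG2 cells given 5 μmol/l sorafenib, with or without 10 μmol/l compound, for 72 h. Whole-cell lysates immunoblotted for PARP1, LC3B and β-actin.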

[15] = biological target: Histone-lysine N-methyltransferase EZH2 (Homo sapiens) (UniProt Q15910); experiment: Inhibition of EZH2 in human A549 cells assessed as reduction in H3K27-me3 level at 20 umol/L incubated for 72 hrs by Western blot analysis; type: cell-based; conditions: dose 20.0 µmol/L
HepG2 [16] = experiment: Cytotoxicity against human HepG2 cells assessed as effect on cell viability incubated for 72 hrs by MTT analysis; type: functional, cell-based; how it was run: as §2
HepG2 [17] = experiment: Potentiation of sorafenib-induced anticancer activity in human HepG2 cells at 10 umol/L measured after 72 hrs by MTT assay; type: functional, cell-based; conditions: dose 10.0 µmol/L
How it was run: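 HepG2 cells given a range of sorafenib doses, with or without 10 μmol/l compound, for 72 h. Viability by MTT (0.5 mg/ml, 4 h, DMSO, A550). Student's t-test against untreated cells.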

MDA-MB-231 [18] = experiment: Cytotoxicity against human MDA-MB-231 cells assessed as cell viability at 5 umol/L after 72 hrs by MTT analysis relative to control; type: functional; conditions: MDA-MB-231, 72 h, dose 5 µmol/L, read-out: Activity; how it was run: as §2
HepG2 [19] = experiment: […] in human HepG2 cells assessed as induction of LC3-II accumulation at 10 to 20 umol/L measured after 24 hrs by Western blot analysis; type: functional, cell-based; conditions: dose 10-20 µmol/L; how it was run: as §3
MDA-MB-231 [20] = experiment: Induction of autophagy in human MDA-MB-231 cells assessed as change in total LAMP2 expression at 20 umol/L measured after 24 hrs by Western blot analysis; type: toxicity, cell-based; conditions: mda-mb-231, 24 h, 20 µM, dose 20 µmol/L
MDA-MB-231 [21] = experiment: Induction of autophagy in human MDA-MB-231 cells assessed as reduction in expression of p62 at 20 umol/L incubated for 24 hrs by Western blot analysis; type: functional, cell-based; conditions: dose 20.0 µmol/L
HepG2 [22] = experiment: […] in human HepG2 cells assessed as induction of LC3-II accumulation at 10 to 20 umol/L measured after 24 hrs in presence of bafilomycin A1 by Western blot analysis; type: functional, cell-based; conditions: dose 10-20 µmol/L; how it was run: as §3
MDA-MB-231 [23] = experiment: […] in human MDA-MB-231 cells assessed as induction of LC3-II accumulation at 2 umol/L for 48 hrs by Western blot analysis; type: functional, cell-based; conditions: dose 2.0 µmol/L

Structure (SMILES): CNC(=O)c1cc(Oc2ccc(NC(=O)Nc3ccc(Cl)c(C(F)(F)F)c3)cc2)ccn1
Activity (HepG2 [1]): Active | inhibition (HepG2 [2]): Active

Structure (SMILES): CCCc1cc(C)[nH]c(=O)c1CNC(=O)c1cc(-c2ccc(N3CCN(C(C)C)CC3)nc2)cc2c1cnn2C(C)C
Activity (MDA-MB-231 [3]): Active

inhibition [4]: Active | inhibition [9]: Active | inhibition [15]: Active
Structure (SMILES): Nc1nccc2c1ncn2[C@@H]1C=C(CO)[C@@H](O)[C@H]1O
Activity (MDA-MB-231 [5]): inactive | Activity (MDA-MB-231 [6]): inactive | Activity (HepG2 [7]): Active | Activity (MDA-MB-231 [8]): Active | Activity (A549 [10]): inactive | Activity (MDA-MB-231 [11]): inactive | Activity (A549 [12]): inactive | Activity (MDA-MB-231 [13]): Non-Toxic | Activity (HepG2 [14]): inactive | Activity (HepG2 [16]): Active | Activity (HepG2 [17]): inactive | viability at 5 µM (MDA-MB-231 [18]): 67% | Activity (HepG2 [19]): inactive | Activity (MDA-MB-231 [20]): Non-Toxic | Activity (MDA-MB-231 [21]): Active | Activity (HepG2 [22]): inactive

Structure (SMILES): O=C(CCCCCCC(=O)Nc1ccccc1)NO
Activity (MDA-MB-231 [23]): Active

Structure (SMILES): COc1cc([C@@H]2c3cc4c(cc3[C@@H](O[C@@H]3O[C@@H]5CO[C@@H](C)O[C@H]5[C@H](O)[C@H]3O)[C@H]3COC(=O)[C@H]23)OCO4)cc(OC)c1O
Activity (MDA-MB-231 [3]): Active
